A short description of data set [1]: Partition coefficient (logP). It is filed as physicochemical. Conditions: octanol/water.
In data set [2] the target is Sodium channel alpha subunits; brain (Types I, II, III) (Rattus norvegicus, UniProt P04775+P04774+P08104). As to the kind of experiment: In vitro inhibition of Voltage-gated sodium channel by the displacement of [3H]batrachotoxin A 20-alpha-benzoate in rat brain cerebral cortex synaptoneurosomes. Format: tissue-based. The method in brief: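 Rat cerebral cortex gray matter synaptoneurosomes (~1 mg protein), washed in HEPES/choline chloride buffer pH 7.4 and stored at –70 °C. […] Filtration read-out; nonspecific binding taken with 300 μM veratridine. Points run in triplicate; IC50 by Probit analysis, using only 10–90% inhibition.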

The logP is a log measure of how a compound divides between an organic and an aqueous phase. As usually defined, the IC50 is the midpoint of a concentration-inhibition curve. Low readings indicate greater potency, high ones weaker potency. On to `CCCCCCCC(O)(C(N)=O)c1ccccc1` (stereo unspecified), for which the logP in data set [1] (read-out: logP) came out at 3.7. Also, the IC50 in data set [2] was found to be 9 µM.

As for `O=C1NC(=O)C2(CCCc3ccccc32)N1` (stereo unspecified), the log partition coefficient (logP) in data set [1] (read-out: logP) amounted to 1.46.

Turning to `O=C1NC(=O)C2(CCc3ccccc32)N1` (stereo unspecified), the lipophilicity (logP) in data set [1] (read-out: logP) was found to be 0.96.

For `CCCCCCC1(c2ccccc2)NC(=O)NC1=O` (stereo unspecified), the log partition coefficient (logP) in data set [1] (read-out: logP) amounted to 3.4. Also, the half-inhibitory concentration (IC50) in data set [2] came out at 13 µM.

On to `O=C1NC(=O)C2(CCCCCc3ccccc32)N1` (stereo unspecified), for which the logP in data set [1] (read-out: logP) stood at 2.46.

As to `CC12C(=O)NC(=O)N1CCc1ccccc12` (stereo unspecified), in data set [1] (read-out: logP), the log partition coefficient (logP) came out at 1.52.

With `CCN1C(=O)NC(=O)C1(C)c1ccccc1` (stereo unspecified), the lipophilicity (logP) in data set [1] (read-out: logP) was determined as 2.02.

With `CCCCCCCCCC1(c2ccccc2)NC(=O)NC1=O` (stereo unspecified), the logP in data set [1] (read-out: logP) stood at 4.96. Further, the concentration for half-maximal inhibition (IC50) in data set [2] was 5 µM.

With `CCCCC1(c2ccc(C)cc2)NC(=O)NC1=O` (stereo unspecified), in data set [1] (read-out: logP), the logP turned out to be 2.96.

Regarding `O=C1NC(=O)C(c2ccccc2)(C2CCCCC2)N1` (stereo unspecified), in data set [1] (read-out: logP), the logP amounted to 2.96. In data set [2], this molecule had a half-maximal inhibitory concentration (IC50) of 58 µM.

On to `O=C1NC(=O)C2(CCCCc3ccccc32)N1` (stereo unspecified), for which, in data set [1] (read-out: logP), the lipophilicity (logP) was determined as 1.96.

Turning to `CCCCC1(c2cccc(C)c2)NC(=O)NC1=O` (stereo unspecified), the logP in data set [1] (read-out: logP) came to 2.96.

With `CCCCCCCC1(c2ccccc2)NC(=O)NC1=O` (stereo unspecified), the log partition coefficient (logP) in data set [1] (read-out: logP) is 3.96. In data set [2], the IC50 is 5 µM.

Take `CCCCC1(c2ccccc2C)NC(=O)NC1=O` (stereo in doubt; 14a): in data set [1] (read-out: logP), the logP was 2.96.

In turn, `CCCCC1(c2ccccc2C)NC(=O)NC1=O` (stereo in doubt; 14b) yielded a log partition coefficient (logP) in data set [1] of 2.96.

Turning to `NC(=O)N1c2ccccc2C=Cc2ccccc21` [CARBAMAZEPINE], in data set [1] (read-out: logP), the lipophilicity (logP) was found to be 2.13.

For the origin of these results see ChEMBL document CHEMBL1132715, “Comparative molecular field analysis of hydantoin binding to the neuronal voltage-dependent sodium channel” (J Med Chem, 1999).
